For one data set, the species on record is Cavia porcellus. The experiment in a line: Evaluated for the negative ionotropy logarithm of the molar concentration required to depress contraction in the Langendorff-perfused guinea pig heart by 25%. In kind it is functional. The procedure, abridged:
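Negative inotropy measured in vitro in a Langendorff-perfused guinea pig heart. Read-out is the molar concentration that depresses contraction by 25%, reported as pIC25.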

The species entered for the next data set is Rattus norvegicus. The experiment in a line: Evaluated for the negative logarithm of the molar concentration required to block [Ca2+] induced contraction of K+ depolarized rat aorta by 50%. In kind it is functional. Put shortly:
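Rat aorta depolarized with potassium, then contracted by adding calcium. Read-out is the molar concentration that inhibits the calcium-induced contraction by 50%, reported as pIC50.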

Data set [1] can be described thus: Selectivity index calculated as the ratio of Calcium pIC50 to that of negative inotropy IC25. In kind it is functional.
A short description of data set [2]: Compound was evaluated for the plasma half-life to investigate its pharmacokinetic profile in dogs after intravenous administration. In kind it is ADME, organism-based, Canis lupus familiaris. Conditions: dog.
A short description of data set [3]: Compound was evaluated for the volume of distribution to investigate its pharmacokinetic profile in dogs after intravenous administration. In kind it is ADME, organism-based, Canis lupus familiaris. Conditions: dog, in vivo, read-out: Volume of distribution.
Data set [4] in a line: Compound was evaluated for the plasma clearance to investigate its pharmacokinetic profile in dogs after intravenous administration. In kind it is ADME, organism-based, Canis lupus familiaris. The settings on record: dog.

One may read the IC50 as the concentration that gives 50% inhibition. Read a low IC50 as higher potency. `CCO/C(O)=C1\C(COCC(C)(O)Cc2ccccn2)=NC(C)=C(C(=O)OC)C1c1cccc(Cl)c1Cl` (configuration not stated) registered a pIC25 in the data set listed under Cavia porcellus of 7.5. In addition, in the data set listed under Rattus norvegicus, half-maximal inhibition (IC50) was put at 63.1 nM. For the same compound, the Selectivity index in data set [1] is 2.
The corresponding values for `CCO/C(O)=C1\C(COCC(C)(O)CO)=NC(C)=C(C(=O)OC)C1c1cccc(Cl)c1Cl` (configuration not stated) are 7, 25.1 nM and 4.
Taken in the same sequence, the figures for `CCO/C(O)=C1\C(COCC(C)(O)CNc2ncccn2)=NC(C)=C(C(=O)OC)C1c1cccc(Cl)c1Cl` (configuration not stated) were 7.1, 39.8 nM and 2.
For the compound `CCO/C(O)=C1\C(COCC(C)(O)Cn2cncn2)=NC(C)=C(C(=O)OC)C1c1cccc(Cl)c1Cl` (configuration not stated), in the data set listed under Cavia porcellus, the pIC25 worked out at 7.2. Moreover, in the data set filed under Rattus norvegicus, the half-inhibitory concentration (IC50) is 20 nM. Besides, in data set [1], the Selectivity index is 3.
As usually defined, the half-life is the time needed for the level to fall by half in the phase considered. Low values mean rapid decline, high ones slow decline. The term clearance denotes a measure of how efficiently the substance is removed, as volume per time. Take `CCO/C(O)=C1\C(COCCO)=NC(C)=C(C(=O)OC)C1c1cccc(Cl)c1Cl` (configuration not stated): in the data set listed under Cavia porcellus, the pIC25 worked out at 7.4. The half-maximal inhibitory concentration (IC50) in the data set filed under Rattus norvegicus was 3.98 nM. Besides, in data set [2], the half-life is 7.3 h. In addition, the Selectivity index in data set [1] was 10. Also, the Vd in data set [3] amounted to 6 L/kg. In data set [4], this compound yielded a clearance of 9.6 mL/min/kg.
`CCO/C(O)=C1\C(COCC(C)(O)c2ccco2)=NC(C)=C(C(=O)OC)C1c1cccc(Cl)c1Cl` (configuration not stated) registered a pIC25 in the data set listed under Cavia porcellus of 6.6. The compound also had an IC50 in the data set listed under Rattus norvegicus of 15.8 nM. Further, in data set [1], the Selectivity index was 16.
In turn, `CCO/C(O)=C1\C(COCC(C)(O)CSc2ncccn2)=NC(C)=C(C(=O)OC)C1c1cccc(Cl)c1Cl` (configuration not stated) showed a pIC25 in the data set listed under Cavia porcellus of 7.4. In addition, in the data set filed under Rattus norvegicus, the half-inhibitory concentration (IC50) was 25.1 nM. For the same compound, in data set [1], the Selectivity index is 1.6.
In the case of `CCCOCC1=C(C(=O)OCC)C(c2cccc(Cl)c2Cl)/C(=C(\O)OC)C(C)=N1` (configuration not stated), the pIC25 in the data set listed under Cavia porcellus was 6.2. In addition, in the data set listed under Rattus norvegicus, the IC50 is 31.6 nM. In addition, the Selectivity index in data set [1] was 20.
Regarding `CCO/C(O)=C1\C(COCC(C)(O)CN)=NC(C)=C(C(=O)OC)C1c1cccc(Cl)c1Cl` (configuration not stated), the pIC25 in the data set listed under Cavia porcellus was 6.5. This compound gave an IC50 in the data set filed under Rattus norvegicus of 158 nM. Besides, the Selectivity index in data set [1] was 2.
In the data set filed under Cavia porcellus, `CCO/C(O)=C1\C(COCC(O)CO)=NC(C)=C(C(=O)OC)C1c1cccc(Cl)c1Cl` (configuration not stated) came in with a pIC25 of 6.9. In the data set listed under Rattus norvegicus, this compound showed a concentration for half-maximal inhibition (IC50) of 15.8 nM. Further, the Selectivity index in data set [1] is 8.
Compound `CCO/C(O)=C1\C(COCC(C)O)=NC(C)=C(C(=O)OC)C1c1cccc(Cl)c1Cl` (configuration not stated) displayed a pIC25 in the data set listed under Cavia porcellus of 7.3. In addition, in the data set filed under Rattus norvegicus, the IC50 was 15.8 nM. Further, the Selectivity index in data set [1] is 3.
As for `CCO/C(O)=C1\C(COCCOC)=NC(C)=C(C(=O)OC)C1c1cccc(Cl)c1Cl` (configuration not stated), the pIC25 in the data set filed under Cavia porcellus came out at 6. In the data set filed under Rattus norvegicus, this compound gave an IC50 of 31.6 nM. Also, in data set [1], the Selectivity index is 30.
The compound `CCO/C(O)=C1\C(COCC(C)(C)O)=NC(C)=C(C(=O)OC)C1c1cccc(Cl)c1Cl` (configuration not stated) yielded a pIC25 in the data set listed under Cavia porcellus of 7.2. In the data set listed under Rattus norvegicus, 6.31 nM corresponded to half-maximal inhibition (IC50). Besides, the Selectivity index in data set [1] was 10.
As to `CCO/C(O)=C1\C(COCC(C)(O)Cn2ccnc2)=NC(C)=C(C(=O)OC)C1c1cccc(Cl)c1Cl` (configuration not stated), the pIC25 in the data set filed under Cavia porcellus worked out at 7.2. In addition, the midpoint of inhibition in the data set filed under Rattus norvegicus, the IC50, lay at 39.8 nM. Further, the Selectivity index in data set [1] is 1.6.
Consider `COC(=O)C1=C(C)NC(C)=C(C(=O)OC)C1c1ccccc1[N+](=O)[O-]` [NIFEDIPINE], for which the pIC25 in the data set filed under Cavia porcellus was 7.5. For the same compound, in data set [1], the Selectivity index was 8.
